Data taken from ChEMBL document CHEMBL2321703, “Identification of novel D-amino acid oxidase inhibitors by in silico screening and their functional characterization in vitro” (J Med Chem, 2013).
pIC50, pKi: −log10 of the molar value. Active and inactive are the calls of the source. No cut-off for these calls is given here.

Legend:
[1] = test system: D-amino-acid oxidase (Homo sapiens), P14920 [Y224A]; assay: (§1) Inhibition of human recombinant N-terminal His-tagged DAO Y224A mutant expressed in Escherichia coli BL21(DE3) using D-alanine as substrate after 10 mins by Lineweaver-Burk plot analysis
D-amino-acid oxidase [2] = molecular target: D-amino-acid oxidase (Homo sapiens, UniProt P14920, Y224A); assay: as §1
[3] = test system: D-amino-acid oxidase (Homo sapiens), P14920 [Y224F]; assay: (§2) Inhibition of human recombinant N-terminal His-tagged DAO Y224F mutant expressed in Escherichia coli BL21(DE3) using D-alanine as substrate after 10 mins by Lineweaver-Burk plot analysis
D-amino-acid oxidase [4] = molecular target: D-amino-acid oxidase (Homo sapiens, UniProt P14920, Y224F); assay: as §2
D-amino-acid oxidase [5] = molecular target: T1, D-amino-acid oxidase (Homo sapiens, UniProt P14920); assay: Competitive inhibition of human recombinant N-terminal His-tagged DAO expressed in Escherichia coli BL21(DE3) using D-alanine as substrate by Lineweaver-Burk plot analysis
How it was run: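 Purified N-terminal His-tagged human DAO from E. coli BL21(DE3)pLysS. Colorimetric 2-oxo acid assay in air-saturated 40 mM sodium pyrophosphate pH 8.3 with catalase, 60 μM FAD and 0.5–40 mM D-Ala, 37 °C for 10 min. Stopped with TCA, derivatized with 2,4-dinitrophenylhydrazine, read at A445. Lineweaver–Burk plots; Ki confirmed by slope replot against inhibitor concentration. Three independent experiments.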
Target sequence in this assay (P14920 whole entry, looked up): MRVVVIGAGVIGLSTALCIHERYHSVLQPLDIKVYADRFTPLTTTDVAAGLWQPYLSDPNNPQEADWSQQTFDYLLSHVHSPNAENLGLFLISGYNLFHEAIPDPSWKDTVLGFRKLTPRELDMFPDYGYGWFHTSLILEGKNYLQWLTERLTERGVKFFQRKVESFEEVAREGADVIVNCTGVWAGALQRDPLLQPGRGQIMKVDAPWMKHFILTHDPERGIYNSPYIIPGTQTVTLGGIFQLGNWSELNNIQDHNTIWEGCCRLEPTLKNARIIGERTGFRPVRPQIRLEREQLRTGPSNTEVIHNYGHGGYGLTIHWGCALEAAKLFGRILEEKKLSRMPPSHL

D-amino-acid oxidase [6] = molecular target: T1, D-amino-acid oxidase; assay: Binding affinity to human recombinant N-terminal His-tagged DAO expressed in Escherichia coli BL21(DE3) at 40 uM after 2 to 30 mins by absorption spectra analysis; settings: 200 uM, in the assay text read “at 200 uM” for “at 40 uM”
How it was run: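 Purified enzyme at 1.7 μg/μL in 10 mM sodium pyrophosphate pH 8.3 with 2 mM EDTA, 5 mM 2-mercaptoethanol, 10% (v/v) glycerol; wavelength scans at 25 °C before and after compound addition (final 40 μM or 200 μM depending on compound), recorded at indicated times; binding inferred from perturbation of the absorption spectrum.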
Target sequence in this assay (P14920 whole entry, looked up): as above

Serine racemase = molecular target: T2, Serine racemase (Homo sapiens, UniProt Q9GZT4); assay: (§3) Inhibition of human recombinant N-terminal His-tagged serine racemase expressed in Escherichia coli BL21(DE3) using L-serine as substrate after 10 mins by fluorescence assay
T2 sequence (Q9GZT4 whole entry): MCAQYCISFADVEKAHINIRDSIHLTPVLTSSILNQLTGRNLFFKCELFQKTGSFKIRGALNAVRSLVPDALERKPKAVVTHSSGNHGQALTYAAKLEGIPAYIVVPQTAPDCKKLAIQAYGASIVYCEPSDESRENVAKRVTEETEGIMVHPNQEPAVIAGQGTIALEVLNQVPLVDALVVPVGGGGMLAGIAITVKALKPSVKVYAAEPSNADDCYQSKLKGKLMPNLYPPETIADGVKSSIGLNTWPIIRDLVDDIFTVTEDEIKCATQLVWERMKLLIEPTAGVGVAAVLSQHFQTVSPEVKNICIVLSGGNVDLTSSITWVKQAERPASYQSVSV
How it was run: (§4)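 Purified enzyme (30 μg) in 40 mM Tris-HCl pH 8.0, 60 μM pyridoxal phosphate, 1 mM MgCl2, ATP, 1 mM dithiothreitol, 10 mM L-Ser, with compound; 37 °C, 10 min; methanol stop. D-Ser quantified by OPA/Boc-L-cysteine derivatization and reversed-phase HPLC fluorescence (ex 344, em 443 nm).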

D-amino-acid oxidase [7] = molecular target: T1, D-amino-acid oxidase; assay: Inhibition of human recombinant N-terminal His-tagged DAO expressed in Escherichia coli BL21(DE3) using D-alanine as substrate by colorimetric assay
D-amino-acid oxidase [8] = molecular target: T1, D-amino-acid oxidase; assay: Inhibition of human recombinant N-terminal His-tagged DAO expressed in Escherichia coli BL21(DE3) using D-serine as substrate by colorimetric assay
D-aspartate oxidase = molecular target: T3, D-aspartate oxidase (Homo sapiens, UniProt Q99489); assay: (§5) Inhibition of human recombinant N-terminal His-tagged DDO expressed in Escherichia coli BL21(DE3) using D-aspartate as substrate by colorimetric assay
T3 sequence (Q99489 whole entry): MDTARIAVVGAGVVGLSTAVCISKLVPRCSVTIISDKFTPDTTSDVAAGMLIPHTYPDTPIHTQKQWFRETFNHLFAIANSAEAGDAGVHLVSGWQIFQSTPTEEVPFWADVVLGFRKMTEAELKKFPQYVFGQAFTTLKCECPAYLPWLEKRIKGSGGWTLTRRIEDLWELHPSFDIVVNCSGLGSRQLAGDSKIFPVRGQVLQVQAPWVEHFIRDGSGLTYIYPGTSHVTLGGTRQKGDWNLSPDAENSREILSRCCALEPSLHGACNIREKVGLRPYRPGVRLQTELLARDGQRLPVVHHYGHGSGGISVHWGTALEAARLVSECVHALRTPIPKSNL
How it was run: (§6)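 Purified enzyme (0.23–4.2 μg) with 10 mM D-Asp in air-saturated 40 mM sodium pyrophosphate pH 8.3, 23 U catalase, 60 μM FAD; 37 °C, 10 min; trichloroacetic acid stop; 2-oxo acid measured as 2,4-dinitrophenylhydrazone at A445.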

D-amino-acid oxidase [9] = molecular target: T1, D-amino-acid oxidase
Target sequence in this assay (P14920 whole entry): as the sequence (P14920 whole entry, looked up) above

D-amino-acid oxidase [10] = molecular target: T1, D-amino-acid oxidase; assay: Inhibition of human recombinant N-terminal His-tagged DAO expressed in Escherichia coli BL21(DE3) using D-alanine as substrate by Lineweaver-Burk plot analysis
Target sequence in this assay (P14920 whole entry): as the sequence (P14920 whole entry, looked up) above

HEK293 = assay: Effect on L-alanine level in G418-resistant HEK293 cells at 17 uM by HPLC analysis relative to vehicle-treated control; assay type: functional, cell-based; settings: Homo sapiens
How it was run: (§7)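 293/NEO (empty-vector, G418-selected) or 293.HA-hDAO-24 (stable N-terminal HA-tagged human DAO) cells, 1 × 10^6 seeded, maintained in DMEM/10% FBS/800 μg/mL G418; next day fresh medium, compound or vehicle (5% DMSO solution) for 30 min, then 17 mM D-Ala for 24 h. Methanol extraction; D-/L-Ala by OPA/NAC derivatization HPLC with fluorescence; mean ± SD of three assays; Dunnett test vs vehicle.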

HEK293/NEO = assay: Effect on L-alanine level in G418-resistant HEK293/NEO cells at 17 uM by HPLC analysis relative to vehicle-treated control; assay type: functional, cell-based; settings: Homo sapiens; how it was run: as §7
D-amino-acid oxidase [11] = molecular target: T1, D-amino-acid oxidase; settings: HEK293/NEO, 17 uM
Target sequence in this assay (P14920 whole entry, looked up): as the sequence (P14920 whole entry, looked up) above

D-amino-acid oxidase [12] = molecular target: T1, D-amino-acid oxidase; assay: Inhibition of human recombinant N-terminal His-tagged DAO expressed in Escherichia coli BL21(DE3) using D-alanine as substrate assessed as residual activity at 10000 uM by colorimetric assay relative to control
How it was run: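 Purified enzyme (0.23–4.2 μg) in air-saturated 40 mM sodium pyrophosphate pH 8.3, 23 U catalase, 60 μM FAD, 10 mM D-amino acid substrate, with compound; 37 °C, 10 min; stopped with trichloroacetic acid. 2-Oxo acid reacted with 2,4-dinitrophenylhydrazine, A445 read against substrate-free blank.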
Target sequence in this assay (P14920 whole entry, looked up): as the sequence (P14920 whole entry, looked up) above

[13] = molecular target: T4, Serine racemase (Homo sapiens) (UniProt Q9GZT4); assay: as §3; how it was run: as §4
T4 sequence (whole entry): T2 sequence (Q9GZT4 whole entry)

[14] = molecular target: T5, D-aspartate oxidase (Homo sapiens) (UniProt Q99489); assay: as §5; how it was run: as §6
T5 sequence (whole entry): T3 sequence (Q99489 whole entry)

Sequence of D-amino-acid oxidase (Homo sapiens), P14920 [Y224F] (P14920 whole entry Y224F): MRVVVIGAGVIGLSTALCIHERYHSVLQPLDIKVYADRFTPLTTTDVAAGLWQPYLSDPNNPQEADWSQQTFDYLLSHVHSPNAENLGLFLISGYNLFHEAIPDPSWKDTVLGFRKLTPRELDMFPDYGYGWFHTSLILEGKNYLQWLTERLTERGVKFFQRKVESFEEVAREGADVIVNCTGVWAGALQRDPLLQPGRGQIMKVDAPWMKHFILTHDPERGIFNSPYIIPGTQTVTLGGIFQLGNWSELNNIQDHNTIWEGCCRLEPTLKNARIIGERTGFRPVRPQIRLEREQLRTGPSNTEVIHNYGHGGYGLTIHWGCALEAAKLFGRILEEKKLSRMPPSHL
Sequence of D-amino-acid oxidase (Homo sapiens), P14920 [Y224A] (P14920 whole entry Y224A): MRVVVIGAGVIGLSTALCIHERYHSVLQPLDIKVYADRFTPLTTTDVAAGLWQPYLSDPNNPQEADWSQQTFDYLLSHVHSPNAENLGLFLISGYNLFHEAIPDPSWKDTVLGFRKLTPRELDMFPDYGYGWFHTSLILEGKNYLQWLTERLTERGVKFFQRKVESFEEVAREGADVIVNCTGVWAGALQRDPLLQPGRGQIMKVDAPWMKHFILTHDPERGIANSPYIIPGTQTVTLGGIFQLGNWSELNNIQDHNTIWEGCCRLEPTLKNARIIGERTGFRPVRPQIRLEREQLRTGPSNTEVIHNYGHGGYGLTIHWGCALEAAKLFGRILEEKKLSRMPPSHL
Sequence of D-amino-acid oxidase (Homo sapiens, UniProt P14920, Y224F) (P14920 whole entry Y224F): as the sequence (P14920 whole entry Y224F) above
Sequence of D-amino-acid oxidase (Homo sapiens, UniProt P14920, Y224A) (P14920 whole entry Y224A): as the sequence (P14920 whole entry Y224A) above

SMILES	inhibition [1]	pKi (D-amino-acid oxidase [2])	inhibition [3]	pKi (D-amino-acid oxidase [4])	inhibition (D-amino-acid oxidase [5])	Activity (D-amino-acid oxidase [6])	pIC50 (Serine racemase)	pIC50 (D-amino-acid oxidase [7])	pIC50 (D-amino-acid oxidase [8])	inhibition (D-amino-acid oxidase [8])	pIC50 (D-aspartate oxidase)	pKi (D-amino-acid oxidase [9])	pKi (D-amino-acid oxidase [10])	Activity (HEK293)	Activity (HEK293/NEO)	inhibition (D-amino-acid oxidase [11])	Activity (D-amino-acid oxidase [12])	inhibition [13]	inhibition (D-amino-acid oxidase [7])	inhibition [14]
O=C(O)c1ccccc1 [BENZOIC ACID]	Dose-dependent effect	4.43	Dose-dependent effect	4.27	Active	Active	< 2.00	4.18	4.33	Dose-dependent effect	< 2.00	5.15	4.96	–	–	–	–	–	–	–
O=C(O)c1cc2occc2[nH]1	Dose-dependent effect	–	Dose-dependent effect	–	Active	–	< 4.00	–	–	Dose-dependent effect	< 4.00	–	–	inactive	inactive	inactive	–	–	–	–
O=C(O)/C=C/c1cccc(O)c1	–	–	–	–	–	–	2.08	< 2.00	2.20	Dose-dependent effect	< 2.00	–	–	–	–	–	51.5%	Dose-dependent effect	Dose-dependent effect	Dose-dependent effect
